Screening data as filed in PubChem BioAssay.
Hits are enriched below; roughly 2.9% of the tested compounds scored in any of these assays.
CHO-K1 Ca antag: M1 antagonist counterscreen hit in parental CHO-K1 cells; ATP-induced calcium, Fluo-8 fluorescence; inhibition, % at 3 µM; 360,000 compounds, 0.6% hits;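 active = inhibition above a per-plate cutoff, the plate's mean sample inhibition plus 3 SD, cut at about 24% in these data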;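 also: 0% = DMSO plus EC80 ATP and 100% = DMSO alone without ATP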
CHO parental Ca: ATP-evoked calcium signal inhibitors, parental CHO, primary screen, counter-screen for OX1R antagonist project, cell-based, fluorescence, Fluo-8 calcium dye; inhibition, % at 5.6 µM; AID 463079, 2010; 330,000 compounds, 0.63% hits; parental CHO-K1, ATP-induced calcium, Fluo-8 fluorescence;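 active = inhibition above that plate's mean sample inhibition plus 3 SD, cut at about 26% in these data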;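 also: 0% = ATP-challenged DMSO wells and 100% = DMSO wells without ATP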
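Assay system – parental CHO cells · Reagent – ATP stimulus · Detection – intracellular calcium via Fluo-8 no-wash fluorescent dye · Evaluation – percent inhibition of ATP-evoked calcium rise, normalized to controls · Controls – ATP wells versus no-ATP DMSO wells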
OX1R antag-1: antagonists of human orexin 1 receptor (OX1R) | Orexin/Hypocretin receptor type 1 (Homo sapiens), O43613 | OX1R-expressing cells, FRET antagonist read-out | inhibition, % at 6.6 µM | 330,000 compounds, 1.8% hits | AID 485270, 2010; in the data active = inhibition mostly above about 38%, no sharp cut-off; inactive = mostly below about 40%;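 also: 0% = agonist challenge alone and 100% = reference antagonist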
Target sequence (O43613 whole entry, looked up): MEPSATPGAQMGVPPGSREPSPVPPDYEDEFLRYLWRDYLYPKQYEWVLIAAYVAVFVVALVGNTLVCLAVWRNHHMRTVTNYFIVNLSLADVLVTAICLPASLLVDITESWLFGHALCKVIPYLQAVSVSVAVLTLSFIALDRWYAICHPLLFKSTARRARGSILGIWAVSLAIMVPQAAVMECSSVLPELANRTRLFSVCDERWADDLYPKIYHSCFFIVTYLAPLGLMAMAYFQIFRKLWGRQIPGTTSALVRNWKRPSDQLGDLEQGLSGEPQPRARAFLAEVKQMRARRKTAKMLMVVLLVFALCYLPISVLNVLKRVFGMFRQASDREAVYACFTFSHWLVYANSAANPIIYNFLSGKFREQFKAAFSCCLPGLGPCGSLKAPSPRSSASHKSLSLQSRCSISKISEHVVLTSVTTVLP
M1 PAM parental: nonselective calcium activators in parental CHO-K1 cells, primary screen, counter-screen for M1 PAM project, cell-based, Fluo-8 calcium fluorescence, full deck, 1536-well. ATP EC20; 0% at ATP EC20, 100% at ATP max. activation, % at 3 µM. 360,000 compounds, 0.02% hits;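 active = activation above the run cutoff, the mean activation of all test compounds plus 3 SD, cut at about 40% in these data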;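 also: peak over basal fluorescence ratio in a 140 s read after ATP addition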
OX1R antag-2: OX1R (HCRTR1) antagonists, primary screen, fluorescence, CHO/OX1R cells, Fluo-8 calcium, orexin A. AID 434989, 2010. Orexin/Hypocretin receptor type 1 (Homo sapiens), O43613. inhibition, % at 5 µM. Fluo-8 calcium fluorescence. 330,000 compounds, 0.43% hits;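 active = inhibition above its plate's threshold, mean inhibition of all tested compounds on the plate plus 3 SD, cut at about 37% in these data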;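 also: 0% = orexin A challenge wells and 100% = SB-334867-A antagonist wells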
M1 ag parental: counter-screen for M1 agonists: effect in parental CHO-K1 cells | Fluo-8 calcium fluorescence; scaled to maximal ATP response, vehicle zero | activation, % at 3 µM | 360,000 compounds, 0.48% hits | AID 602248, 2012; in the data active = activation above about 15%;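 also: untransfected CHO-K1 host cells lacking M1 receptor as counterscreen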
* = called active by the depositor; / = no result shown.

SMILES	CHO-K1 Ca antag	CHO parental Ca	OX1R antag-1	M1 PAM parental	OX1R antag-2	M1 ag parental
O=C1NC(Cc2ccccc2)c2nc3cc(F)c(F)cc3c(=O)n2-c2cc3ccccc3cc21 (centres undefined)	7	/	/	-6	/	1
COc1ccccc1NC(=O)c1cc2c(cc1Cl)N1CCCCCC1=NS2(=O)=O	-4	-10	5	17	-28	1
C[C@H](NC(=O)[C@H]1N2C(=O)c3ccccc3C2SC1(C)C)C(=O)N1CCC[C@H]1C(=O)O (some centres undefined)	2	-17	18	16	-15	0
CCOC(=O)C1=C(O)CSC1=Nc1ccc(Cl)cc1	27*	-16	2	-6	-16	-1
COc1ccc(/C=N/NC(=O)c2nn(-c3ccccc3)c(=O)c3c(N)scc23)cc1	-10	-3	70*	4	0	0
CN(C)c1ncnc2c1ncn2[C@H]1CN(C2CCCC2)C[C@@H](CO)O1	-4	/	/	0	/	0
C[C@@H]1NC(=O)[C@H](CCC(N)=O)NC(=O)c2cc([N+](=O)[O-])cc(I)c2NCCC[C@@H](C(N)=O)NC1=O	-12	2	61*	-3	0	0
CCCc1cc(=O)[nH]c(Nc2ccc(Cl)cc2)n1	10	79*	23	-12	22	2
O=C(O)CC/C(=N/Nc1ncc(C(F)(F)F)cc1Cl)C(=O)O	0	-5	7	13	-3	4
Cc1nn2c(CN(C(=O)COc3ccccc3)c3ccccc3)nnc2c2ccccc12	-11	-10	62*	2	0	3
O=C1CN(C(=O)COC(=O)c2ccc([N+](=O)[O-])s2)c2ccccc2N1	-8	-11	45*	10	-13	2
O=C(NCc1cccc(F)c1)Nc1nnc([C@@H]2C[C@H](O)[C@@H](CO)O2)s1	-11	/	/	18	/	0
C[C@H]1CN([C@@H](C)CO)C(=O)CCCn2nncc2CO[C@@H]1CN(C)Cc1ccncc1	-17	/	/	39	/	0
CCOc1ccc(NC(c2ccccc2)P(=O)(OC)OC)cc1 (centres undefined)	-8	-9	5	6	-21	1
Cc1cc2nc(-c3nnnn3-c3c(C)cccc3C)c(=O)[nH]c2cc1C	24*	/	/	-11	/	1
Cn1nc([N+](=O)[O-])c(C(C#N)c2ccccn2)c(Cl)c1=O (centres undefined)	-4	5	13	10	-3	0
CSc1ccccc1OCc1cc(C(=O)N2CCc3c(Cl)cccc3C2)no1	-1	58*	42	-12	62*	1
Cc1cccc(OCC(=O)NNc2c3ccccc3nc3ccccc23)c1	-15	-8	41*	-4	15	6
O=C1Nc2ccccc2C1=O	-5	-7	9	14	1	1
O=C1CCCc2[nH]nc(-c3cccnc3)c21	26*	9	10	-9	4	0
NC(=O)c1c(NC(=O)c2cnccn2)sc2c1CCCC2	15	-4	14	-11	-23	-1
NC(=NC(=O)c1ccc(Cl)cc1)N1N=CCC1c1ccccc1 (centres undefined)	25*	-19	12	-9	-20	-1
COc1ccc(-n2nc3c(N)n[nH]c3cc2=O)cc1	-4	-9	54*	10	-7	1
Cn1c(NCc2ccccc2O)nc2ccccc21	6	-3	10	4	-13	0
Cn1c(=O)c2[nH]c(COc3ccc(C(C)(C)C)cc3)nc2n(C)c1=O	-5	54*	36	0	46*	14
SMILES	CHO-K1 Ca antag	CHO parental Ca	OX1R antag-1	M1 PAM parental	OX1R antag-2	M1 ag parental
O=C(CCN1CCN(S(=O)(=O)c2cccc([N+](=O)[O-])c2)CC1)Nc1ccccc1F	-14	-16	20	16	-21	5
CC1=C(C(N)=O)C(c2ccc(Br)cc2)n2nc(CCCO)nc2N1 (centres undefined)	-14	0	-6	22	-23	5
CC(C)(C)c1cc[n+](C2=C([O-])c3ccccc3C(=O)/C2=N\S(=O)(=O)c2cccs2)cc1	-2	-15	77*	9	-23	1
CCOC(=O)CNS(=O)(=O)c1cc(-c2nnc(Nc3ccc4c(c3)OCO4)c3ccccc23)ccc1C	-4	57*	24	10	71*	4
CCCn1c(N)c(C(=O)NS(=O)(=O)c2ccc(C)cc2)c(=O)n(C)c1=O	6	-8	17	2	1	17*
Cc1ccnn1-c1ccc(C(=O)NCc2ccccc2CN2CCOCC2)cc1	-10	-13	9	3	-37	2
COC(=O)CCN(C(=O)c1ccc(N2CCCCC2)c([N+](=O)[O-])c1)c1ccccn1	7	4	19	10	-15	20*
O=C(Nc1nnc(SCc2ccc(Cl)cc2)s1)C1CCCO1 (centres undefined)	31*	-17	10	-9	-7	0
CC1(c2ccc(OC(F)F)cc2)NC(=O)N(CC(=O)Nc2ccc(S(N)(=O)=O)cc2)C1=O (centres undefined)	-2	-6	5	-5	-5	0
O=C1CN(C(=O)COC(=O)c2ccc([N+](=O)[O-])o2)c2ccccc2N1	-14	-6	34*	13	-20	0
COc1ccc(CCC(=O)Nc2ccc3c(c2)OCO3)cc1	4	-14	12	-5	-19	0
C[C@@H]1CN([C@@H](C)CO)C(=O)CCCn2nncc2CO[C@@H]1CN(C)S(=O)(=O)c1ccc(F)cc1	-10	/	/	0	/	0
Cc1occc(=O)c1OCc1c(F)cccc1Cl	10	-18	6	6	-24	16*
CCc1ccc[n+](-c2[nH]c(=O)sc2/C=N/N=C(\N)[O-])c1	-7	-4	30	8	-8	0
CC(=O)N1CCCc2cc(S(=O)(=O)N3CCCC(C(=O)N4CCN(c5cc(C)ccc5C)CC4)C3)ccc21 (centres undefined)	14	44*	40*	-9	51*	14
OCCC1CN(Cc2cccn2-c2ncccn2)CCN1CCc1ccccc1 (centres undefined)	-7	-11	9	8	-35	4
Cc1cccc([C@@H]2[C@@H]3C(=O)N(Cc4ccccc4)C(=O)[C@@H]3[C@]3(Cc4ccccc4)C(=O)N(c4cccc(F)c4)C(=O)N23)c1	7	-11	23	-18	-12	0
CC1(C(=O)Nc2cnc3ccccc3c2)CCN1Cc1ccc(OC(F)(F)F)cc1 (centres undefined)	-19	/	/	13	/	0
Cc1cccc(NC(=S)NNc2ncc(C(F)(F)F)cc2Cl)c1	4	2	2	-3	-11	4
Cc1cccc(OCC(=O)NCc2ccc(F)cc2)c1	24*	-5	6	-22	-4	0
